Source: PubChem BioAssay (Broad Institute)
Hits are enriched below; roughly 1.7% of the tested compounds scored in any of these assays.
PGC1a acetyl inh – modulators of PGC1a acetylation; U2OS PGC1a acetylation, AlphaScreen anti-acetyl-lysine; with virally co-expressed GCN5 acetyltransferase; inhibition, % at 15.6 µM; hit rate 0.17% among 350,000;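 active = every replicate shows inhibition of at least 40%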
F508del corr – correctors of CFTR F508del function in bronchial epithelial cells. activity (quench increase), % at 7.58 µM. CFBE cells, YFP halide quenching; stimulated with forskolin plus potentiator P3; % fluorescence drop versus neutral controls. AID 720511. hit rate 0.36% among 350,000;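 active = mean added fluorescence quench of at least 8% versus neutral control, with both replicates also reaching 8%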;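 note: cells transiently co-express mutant CFTR-F508del with the halide-sensitive YFP; corrector assay measuring rescue of mutant channel to the surface after 24 h compound exposure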
CAL PDZ FP-1 – human CAL PDZ-peptide interaction inhibition | purified CAL PDZ, TMR-peptide fluorescence polarization, 1 h | inhibition, % at 20 µM | hit rate 0.02% among 330,000;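 active = highest replicate inhibition of at least 40%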
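Assay system – tagged CAL PDZ protein CerCALP, purified · Timing – 1 h at RT · Compound – single point, 20 µM · Measured by – fluorescence polarization from S- and P-plane intensities, G-factor corrected · Evaluation – inhibition from polarization loss · Probe or stimulus – TMR reporter peptide T*-PRC34 · Buffer or medium – pH 7.4 phosphate-saline buffer, reducing agent, detergent, IgG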
ARNT-TACC3 inh – ARNT/TACC3 interaction disruption; AlphaScreen His-ARNT PAS-B/GST-TACC3 binding, luminescence; TACC3 fragment carries E629A point mutation; inhibition, % at 9.99 µM; hit rate 0.66% among 390,000; AID 623870;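 active = mean inhibition of replicates at least 50% and at least half of replicates each reaching 50%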
CAL PDZ FP-2 – inhibitors of human CAL PDZ peptide binding | purified CAL PDZ, TMR-peptide fluorescence polarization, 1 h | AID 602252 | inhibition, % at 24.9 µM | Q9HD26 | hit rate 0.92% among 300,000;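 active = mean inhibition of at least 30% with at least half of replicates also reaching 30%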
miR-122 sensor – miR-122 inhibition in Huh7 cells. Huh7 miR-122 Renilla luciferase sensor, 48 h; neutral wells = 0, positive control = 100. activation (reporter increase), % at 12.5 µM. hit rate 0.3% among 340,000;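 active = mean replicate activation score at least 90 and every replicate individually at or above 90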;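 note: higher luciferase means less miR-122 activity so hits act as miR-122 inhibitors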
A number is an active result.

`CO[C@H]1CN(C)C(=O)c2cc(NC(=O)C3CC3)ccc2OC[C@@H](C)N(Cc2cccc(F)c2)C[C@@H]1C` gave PGC1a acetyl inh inactive, F508del corr inactive and ARNT-TACC3 inh inactive.
Screening CCCCCCCCC(=O)O returned PGC1a acetyl inh 65.6 and miR-122 sensor inactive.
CO[C@@H]1CN(C)C(=O)c2ccc(NC(C)=O)cc2OC[C@H](C)N(Cc2ccccc2C(=O)O)C[C@H]1C was read as PGC1a acetyl inh inactive, F508del corr inactive, ARNT-TACC3 inh inactive and miR-122 sensor inactive.
For C[C@@H]1CN([C@@H](C)CO)S(=O)(=O)c2ccc(C#CC(C)(C)O)cc2O[C@@H]1CN(C)C(=O)C1CCCCC1 the results were PGC1a acetyl inh inactive, F508del corr inactive, ARNT-TACC3 inh inactive and miR-122 sensor inactive.
Screening CCn1nnnc1SCC(=O)c1cc(OC)ccc1OC returned PGC1a acetyl inh inactive, CAL PDZ FP-1 inactive, ARNT-TACC3 inh inactive, CAL PDZ FP-2 41 and miR-122 sensor inactive.
`O=C(NC[C@@H]1[C@@H](c2ccccc2)[C@@H](CO)N1Cc1ccccn1)C1CC1` gave PGC1a acetyl inh inactive, F508del corr inactive, ARNT-TACC3 inh inactive and miR-122 sensor inactive.
Screening COCC(=O)N1C[C@H](C)[C@@H](OC)CN(C)C(=O)c2ccc(NC(=O)Nc3ccccc3)cc2OC[C@@H]1C returned PGC1a acetyl inh inactive and F508del corr inactive.
For Fc1cccc(Cl)c1CSc1nnc(CN2CCOCC2)n1-c1ccccc1 the results were PGC1a acetyl inh inactive, CAL PDZ FP-1 inactive, ARNT-TACC3 inh inactive, CAL PDZ FP-2 inactive and miR-122 sensor inactive.
`CCOc1cc(S(=O)(=O)NC2CCCCC2)ccc1F` gave PGC1a acetyl inh inactive, CAL PDZ FP-1 inactive, ARNT-TACC3 inh inactive, CAL PDZ FP-2 inactive and miR-122 sensor inactive.
`O=C(O)CSc1nc2c(c(C(F)(F)F)n1)CCc1ccccc1-2` gave F508del corr inactive, CAL PDZ FP-1 inactive, ARNT-TACC3 inh inactive and CAL PDZ FP-2 inactive.
`COc1cc(C(=O)NCCNC(=O)C2CCCNC2=O)cc(OC)c1OC` (stereo unspecified) gave F508del corr inactive, CAL PDZ FP-1 inactive, ARNT-TACC3 inh inactive and CAL PDZ FP-2 40.
For Cc1ccc(S(=O)(=O)NCCC(=O)Oc2ccc3ccc(=O)oc3c2)cc1 the results were PGC1a acetyl inh inactive, F508del corr inactive, CAL PDZ FP-1 inactive, ARNT-TACC3 inh inactive, CAL PDZ FP-2 inactive and miR-122 sensor 237.
Screening Cc1ccc(NC(=O)CSc2ccc(-c3ccccn3)nn2)cc1 returned PGC1a acetyl inh inactive, F508del corr inactive, CAL PDZ FP-1 inactive, ARNT-TACC3 inh inactive and CAL PDZ FP-2 inactive.
Screening CCn1c(SCC(=O)Nc2cc(C)ccc2C)nc2c(c1=O)SC(C)C2 (stereo unspecified) returned PGC1a acetyl inh inactive, F508del corr inactive, CAL PDZ FP-1 inactive, ARNT-TACC3 inh inactive and miR-122 sensor inactive.
For COCCCNC(=S)NNC(=O)c1ccccn1 the results were PGC1a acetyl inh inactive, F508del corr inactive, CAL PDZ FP-1 inactive, ARNT-TACC3 inh 66.6, CAL PDZ FP-2 inactive and miR-122 sensor inactive.
`CCCCn1nnc(NC(=O)c2ccc([N+](=O)[O-])cc2Cl)n1` gave PGC1a acetyl inh inactive, F508del corr inactive, CAL PDZ FP-1 inactive, ARNT-TACC3 inh inactive, CAL PDZ FP-2 67 and miR-122 sensor inactive.
For CC(C)(C)c1ccc(-n2nc(C#N)c(Cl)cc2=O)cc1 the results were PGC1a acetyl inh 82.0, F508del corr inactive, CAL PDZ FP-1 inactive, CAL PDZ FP-2 inactive and miR-122 sensor inactive.
`OCC1CCCCN1C(=S)NCc1ccco1` (stereo unspecified) gave F508del corr inactive, CAL PDZ FP-1 inactive, ARNT-TACC3 inh inactive and CAL PDZ FP-2 64.3.
Screening O=C(NCc1ccc(F)cc1)[C@H]1[C@H](CO)[C@H]2Cn3c(cccc3=O)[C@@H]1N2C(=O)c1cnccn1 returned F508del corr inactive, ARNT-TACC3 inh inactive and miR-122 sensor inactive.
Screening CCCOc1ccc2ccccc2c1/C=C1\SC(=O)NC1=O returned PGC1a acetyl inh 76, F508del corr inactive, CAL PDZ FP-1 inactive, ARNT-TACC3 inh inactive, CAL PDZ FP-2 inactive and miR-122 sensor inactive.
`Cc1ccc(NS(=O)(=O)c2csc(C(N)=O)c2)cc1C` gave PGC1a acetyl inh inactive, F508del corr inactive, ARNT-TACC3 inh inactive, CAL PDZ FP-2 inactive and miR-122 sensor 99.
Nc1c2ccccc2nc2ccccc12 was read as PGC1a acetyl inh inactive, F508del corr 19.7, CAL PDZ FP-1 inactive, ARNT-TACC3 inh inactive, CAL PDZ FP-2 inactive and miR-122 sensor inactive.
Screening CCNC(=O)C[C@@H]1CC[C@@H]2[C@@H](COc3ccc(NC(=O)Nc4ccccc4OC)cc3C(=O)N2C)O1 returned PGC1a acetyl inh inactive, F508del corr inactive, ARNT-TACC3 inh inactive and miR-122 sensor inactive.
For Cc1ccc(-c2ccc3c(c2)O[C@@H](CN(C)Cc2cccnc2)[C@H](C)CN([C@H](C)CO)S3(=O)=O)cc1 the results were PGC1a acetyl inh inactive, F508del corr inactive, ARNT-TACC3 inh inactive and miR-122 sensor inactive.
For C[C@@H]1CN([C@@H](C)CO)C(=O)Cc2cc(NC(=O)Cc3cn(C)c4ccccc34)ccc2O[C@@H]1CN(C)C(=O)Nc1ccc2c(c1)OCO2 the results were PGC1a acetyl inh inactive, F508del corr inactive, ARNT-TACC3 inh inactive and miR-122 sensor inactive.
`O=C(Cc1ccccn1)N1CC2(C1)[C@H](c1ccccc1)[C@H](CO)N2C(=O)c1cccnc1` gave PGC1a acetyl inh inactive and F508del corr inactive.
For Cc1ccc(/C=C/C(=O)O)cc1S(=O)(=O)NCCO the results were PGC1a acetyl inh inactive, CAL PDZ FP-1 inactive, ARNT-TACC3 inh inactive, CAL PDZ FP-2 inactive and miR-122 sensor inactive.
Screening COc1cc(C(=O)NCCC(=O)NC2CCCCC2)cc(OC)c1OC returned PGC1a acetyl inh inactive, F508del corr inactive, CAL PDZ FP-1 inactive, ARNT-TACC3 inh inactive, CAL PDZ FP-2 inactive and miR-122 sensor inactive.
Cc1ccc(S(=O)(=O)Nc2ccc3cn[nH]c3c2)c(C)c1 was read as F508del corr inactive, CAL PDZ FP-1 inactive and CAL PDZ FP-2 inactive.
Screening CCOC(=O)C(C)Sc1ncc(OC)c(Sc2ccc(Cl)cc2)n1 (stereo unspecified) returned PGC1a acetyl inh inactive, CAL PDZ FP-1 inactive, ARNT-TACC3 inh inactive, CAL PDZ FP-2 inactive and miR-122 sensor inactive.
`CC(C)NC(=O)COC(=O)c1ccc(NS(=O)(=O)c2ccc3c(c2)OCCO3)cc1` gave CAL PDZ FP-1 inactive, ARNT-TACC3 inh inactive, CAL PDZ FP-2 inactive and miR-122 sensor 279.7.
